Legend:
[1] = biological target: Sodium-dependent dopamine transporter (Rattus norvegicus, UniProt P23977); experiment: Inhibition of [3H]WIN-35428 binding to Dopamine transporter in rat striatal synaptic membranes; format: cell membranes, Membrane
[2] = biological target: Sodium-dependent dopamine transporter (Rattus norvegicus) (UniProt P23977); experiment: Ratio of binding affinity of E isomer to that ofZ isomer towards the dopamine transporter expressed as IC50(E)/IC50(Z)
Outline: (§1)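 Ratio of IC50 values for the E and Z isomers bearing the same para substituent on the 3β-phenyl ring. Both IC50s come from rat striatal membrane competition binding against 3 nM [3H]WIN 35,428, with 13 concentrations from 10^-12 to 10^-4 M and (−)-cocaine defining nonspecific binding.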

[3] = biological target: Sodium-dependent dopamine transporter (Rattus norvegicus) (UniProt P23977); experiment: Ratio of binding affinity of E isomer to that of Z isomer towards the dopamine transporter expressed as IC50(E)/IC50(Z); outline: as §1

Chain of Sodium-dependent dopamine transporter (Rattus norvegicus) (P23977 whole entry): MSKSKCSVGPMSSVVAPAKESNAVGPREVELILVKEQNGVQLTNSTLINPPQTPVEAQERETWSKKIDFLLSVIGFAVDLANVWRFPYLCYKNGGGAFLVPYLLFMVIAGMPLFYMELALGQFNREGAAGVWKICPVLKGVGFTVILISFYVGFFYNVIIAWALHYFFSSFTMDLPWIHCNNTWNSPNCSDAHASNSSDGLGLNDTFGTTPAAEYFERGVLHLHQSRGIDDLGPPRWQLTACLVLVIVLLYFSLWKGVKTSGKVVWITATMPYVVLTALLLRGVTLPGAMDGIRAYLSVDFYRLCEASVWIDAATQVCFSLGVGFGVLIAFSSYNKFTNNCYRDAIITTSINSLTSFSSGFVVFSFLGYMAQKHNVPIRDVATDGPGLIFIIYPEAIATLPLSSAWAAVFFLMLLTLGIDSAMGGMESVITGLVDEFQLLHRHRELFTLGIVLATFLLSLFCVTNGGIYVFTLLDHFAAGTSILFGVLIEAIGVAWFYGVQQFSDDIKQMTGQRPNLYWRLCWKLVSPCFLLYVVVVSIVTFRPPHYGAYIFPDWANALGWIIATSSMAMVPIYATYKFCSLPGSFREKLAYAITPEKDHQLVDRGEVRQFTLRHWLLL
Chain of Sodium-dependent dopamine transporter (P23977 whole entry): as above

SMILES	IC50 [1] [nM]	Ratio [2]	Ratio [3]
CN1C2CCC1C(C(=O)OC/C=C/I)C(c1ccc(Cl)cc1)C2 (stereo not drawn)	46.6	–	–
Cc1ccc(C2CC3CCC(C2C(=O)OC/C=C\I)N3C)cc1 (stereo not drawn)	39.2	4.84	–
CN1C2CCC1C(C(=O)OC/C=C\I)C(c1ccc(Cl)cc1)C2 (stereo not drawn)	24.9	1.87	–
Cc1ccc(C2CC3CCC(C2C(=O)OC/C=C/I)N3C)cc1 (stereo not drawn)	190	–	–
COC(=O)C1C(c2ccc(Cl)cc2)CC2CCC1N2C/C=C/I (stereo not drawn)	6.1	–	–
CN1C2CCC1C(C(=O)OC/C=C\I)C(c1ccc(F)cc1)C2 (stereo not drawn)	356	1.59	–
CN1C2CCC1C(C(=O)OC/C=C/I)C(c1ccc(F)cc1)C2 (stereo not drawn)	567	–	–
CN1C2CCC1C(C(=O)OC/C=C\I)C(c1ccccc1)C2 (stereo not drawn)	308	–	2.84
CN1C2CCC1C(C(=O)OC/C=C/I)C(c1ccccc1)C2 (stereo not drawn)	876	–	–

Source: ChEMBL document CHEMBL1133862, “Synthesis and binding affinities of 2 beta-(3-iodoallyloxycarbonyl)-3 beta-(4-substituted-aryl)tropane analogues as ligands for the dopamine transporter studies” (Bioorg Med Chem Lett, 2001)
